The record followed here is ChEMBL document CHEMBL1147401, “Bruceanols D, E, and F three new cytotoxic quassinoids from Brucea antidysenterica” (1993).

In brackets after ≈: the same amount, converted by molar mass.

Assay type in all cases: functional
Conditions in all cases: read-out: ED50 (the source's name)

One assay has as its system A549. The assay can be described thus: Cytotoxicity against human A549 cells. A digest of the protocol: (§1)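 In vitro cytotoxicity assay run by published protocols. Cell panel: human malignant melanoma ([…]), lung carcinoma (A-549), ileocecal adenocarcinoma (HCT-8), nasopharyngeal epidermoid carcinoma (KB), medulloblastoma (TE-671), and murine lymphocytic leukemia (P-388).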

For a further assay, the system named is HCT-8. As to the kind of experiment: Cytotoxicity against human HCT8 cells. Put shortly:
as §1

Another assay has as its system KB. As to the kind of experiment: Cytotoxicity against human KB cells. Put shortly: as §1
The next assay relates to RPMI-7951. As to the kind of experiment: Cytotoxicity against human RPMI7951 cells. A digest of the protocol: as §1
A further assay relates to TE-671. As to the kind of experiment: Cytotoxicity against human TE671 cells. A digest of the protocol: as §1
The test system of a further assay is P388. The assay can be described thus: Cytotoxicity against mouse P388 cells. Put shortly:
as §1

As for `COC(=O)[C@]12OC[C@]34[C@H]([C@@H](O)[C@@H]1O)[C@@]1(C)C(=O)C(O)=C[C@@H](C)[C@@H]1C[C@H]3OC(=O)[C@H](OC(=O)/C=C(\C)C(C)C)[C@@H]24` [BRUCEANOL F], the EC50 with A549 came out at 0.55 µg/mL (≈ 1 µM); in the assay on HCT-8, 0.13 µg/mL (≈ 0.237 µM); in the assay with KB, 0.43 µg/mL (≈ 0.784 µM); in the assay on RPMI-7951, 0.09 µg/mL (≈ 0.164 µM); with TE-671 it was 0.09 µg/mL (≈ 0.164 µM); in the assay with P388, 0.36 µg/mL (≈ 0.656 µM).

Consider `COC(=O)[C@]12OC[C@]34[C@H]([C@@H](O)[C@@H]1O)[C@@]1(C)[C@H](O)C(=O)C[C@@H](C)[C@@H]1C[C@H]3OC(=O)[C@H](OC(=O)/C=C(\C)C(C)C)[C@@H]24` [BRUCEANOL E], for which the EC50 in the assay on A549 came out at 3.75 µg/mL (≈ 6.81 µM); in the assay on HCT-8, 0.37 µg/mL (≈ 0.672 µM); in the assay with KB it was 0.55 µg/mL (≈ 0.999 µM); in the assay with RPMI-7951 it was 0.11 µg/mL (≈ 0.2 µM); with TE-671 it was 0.12 µg/mL (≈ 0.218 µM); in the assay with P388, 0.57 µg/mL (≈ 1.04 µM).

For the molecule `COC(=O)[C@]12OC[C@]34[C@H]([C@@H](O)[C@@H]1O)[C@@]1(C)[C@H](O)C(=O)C=C(C)[C@@H]1C[C@H]3OC(=O)[C@H](OC(=O)/C=C(\C)C(C)C)[C@@H]24` [BRUCEANOL D], the EC50 came to 0.55 µg/mL (≈ 1 µM) in the assay on A549; 0.09 µg/mL (≈ 0.164 µM) with HCT-8; 0.08 µg/mL (≈ 0.146 µM) in the assay with KB; 0.09 µg/mL (≈ 0.164 µM) with RPMI-7951; 0.08 µg/mL (≈ 0.146 µM) in the assay on TE-671; 0.09 µg/mL (≈ 0.164 µM) with P388.
